Screening results deposited in PubChem BioAssay by Johns Hopkins Ion Channel Center.
hERG protect = shields human hERG channel from block by proarrhythmic agents; activation (rescue from dofetilide block), less the hit threshold, % at 10 µM; CHO-hERG, FluxOR thallium flux, dofetilide IC70 present; 310,000 compounds, 0.51% hits; AID 1511;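 active = activation above the mean of controls blocked by dofetilide plus 5 SD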;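 also: thallium influx through hERG after potassium depolarization seen as dye fluorescence rise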
Kir21 inh = inhibitors of mouse Kir2.1 inward-rectifier potassium channel. HEK293-Kir2.1, FluxOR thallium flux fluorescence; hits give low values. 310,000 compounds, 0.85% hits. B-score at 10 µM. P35561;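 active = fluorescence ratio B-score at or below minus 3 SD of library scores, with starting-brightness B-score within 2 SD, cut at about -4.2 in these data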;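 also: channel flux triggered by added potassium and thallium sulfate stimulus; B-score of peak minus minimum fluorescence over baseline after thallium stimulus; more negative B-score means stronger Kir2.1 block with less thallium influx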
KCNK9 block = human KCNK9 channel inhibition | AID 488922 | HEK293 KCNK9, FluxOR thallium flux fluorescence; hits give low values | Q9NPC2 | 310,000 compounds, 1.2% hits | B-score at 10 µM;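 active = ratio B-score over 3 SD below the library mean, with starting fluorescence within 5 SD of its mean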;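 also: negative B-score means less thallium flux so channel inhibition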
KCNQ1 inh = human KCNQ1 channel inhibition | P51787 | 310,000 compounds, 1.3% hits | CHO-K1 KCNQ1, FluxOR thallium flux fluorescence; hits give high values | B-score at 10 µM | AID 2642;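 active = compounds whose thallium flux B-score, printed positive for inhibition, exceeds three library SD while starting fluorescence stays within three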;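 also: channel opened by potassium depolarization with thallium stimulus after 20 min compound exposure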
Target sequence (P51787 whole entry, looked up): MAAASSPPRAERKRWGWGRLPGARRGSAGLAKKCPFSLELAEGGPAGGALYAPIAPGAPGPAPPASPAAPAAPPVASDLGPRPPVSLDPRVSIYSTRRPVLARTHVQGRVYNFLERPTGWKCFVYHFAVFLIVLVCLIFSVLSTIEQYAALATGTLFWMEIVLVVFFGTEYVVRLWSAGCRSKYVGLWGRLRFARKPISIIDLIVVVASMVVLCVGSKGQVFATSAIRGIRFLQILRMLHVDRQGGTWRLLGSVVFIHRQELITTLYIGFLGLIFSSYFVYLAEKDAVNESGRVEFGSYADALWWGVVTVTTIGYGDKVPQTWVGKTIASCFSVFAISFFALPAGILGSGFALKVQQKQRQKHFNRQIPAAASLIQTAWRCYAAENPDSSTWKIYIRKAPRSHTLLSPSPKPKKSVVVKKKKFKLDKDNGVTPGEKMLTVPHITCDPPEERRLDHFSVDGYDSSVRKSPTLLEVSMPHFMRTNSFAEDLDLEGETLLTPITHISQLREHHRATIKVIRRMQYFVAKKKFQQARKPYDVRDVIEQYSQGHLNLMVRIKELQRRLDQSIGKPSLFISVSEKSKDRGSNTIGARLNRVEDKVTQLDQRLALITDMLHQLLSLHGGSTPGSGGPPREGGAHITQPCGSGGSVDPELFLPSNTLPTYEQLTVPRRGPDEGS
KCNQ1 pot = potentiates or activates the human KCNQ1 potassium channel; P51787; CHO-K1 KCNQ1, thallium flux FluxOR fluorescence; hits give high values; B-score at 10 µM; 310,000 compounds, 0.35% hits;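 active = fluorescence ratio B-score, a plate-corrected score, at least three library SD, with initial intensity B-score within 5 SD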
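Assay system: stable KCNQ1 CHO-K1 line; medium: assay buffer, equal DMSO in all wells; timing: 90 min dye loading and 20 min compound exposure, both at room temperature; technique: kinetic FluxOR thallium fluorescence, 10-s 1-Hz baseline, 110-s post-stimulus read; read-out basis: B score of baseline-normalized fluorescence ratio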
KCNK3 inh = human KCNK3 channel inhibition, primary screen; B-score at 10 µM; CHO-KCNK3 thallium flux, FluxOR fluorescence; hits give low values; 340,000 compounds, 0.84% hits; AID 602410;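 active = B-score under library mean minus 4 SD, starting fluorescence ratio at most library mean plus 5 SD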;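 also: more negative B-score means stronger inhibition of thallium flux through KCNK3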
Starred values were filed as active, the others as inactive; i = inactive; . = no result given. This is a sample that favours compounds with a hit; in the whole collection about 3.7% have one here.

SMILES	hERG protect	Kir21 inh	KCNK9 block	KCNQ1 inh	KCNQ1 pot	KCNK3 inh
COc1ccccc1CC(=O)N1CCCc2cc(C)ccc21	-3	-7.3*	i	i	i	i
COC(=O)c1ccc(COc2ccccc2/C=C(\C#N)C(=O)Nc2ccc(C)cc2C)cc1	-4	-0.17	-7.1*	i	i	i
O=C1c2cnc3nc(SCc4ccc(Cl)cc4)nn3c2CC2c3ccccc3CCN12 (centres undefined)	-17	-0.63	i	i	i	i
CCOC(=O)c1cc(C#N)c(Oc2cccc(C(F)(F)F)c2)nc1-c1ccccc1	-13	1	i	6*	i	i
COc1cnc(-c2ccccn2)nc1Oc1ccc(Cl)c2ccccc12	-4	1.3	-8.1*	i	i	i
COc1ccc2nc(NCc3ccccc3)[nH]c2c1	-5	-5.3*	i	i	i	i
O=C(Oc1ccc2c(=O)c(Oc3ccc4ccccc4c3)coc2c1)c1cncc(Br)c1	11*	0.1	i	i	i	i
CCn1cc(C(=O)NC2CCCc3c2cnn3-c2cccc(C)c2C)cn1 (centres undefined)	-16	-0.25	i	8*	i	i
Cc1ccc(C(=O)CC(=O)c2cccc(F)c2)c(O)c1	10*	-1.4	i	i	16*	i
O=C(CN1CCCCCC1)Nc1ccc(Oc2ccccc2)cc1	18*	-2	i	i	19*	i
CCN(CC)CC#CCC(O)(c1ccccc1)c1ccccc1	-20	-1.7	i	i	i	i
Cn1nc(C(F)(F)F)cc1-c1ccc(/C=C(\C#N)C(=O)c2ccccc2)s1	-4	0.03	i	8*	i	i
CC1(C)CC(=O)C2=C(C1)NC1=C(C(=O)c3ccccc31)C2c1cc([N+](=O)[O-])ccc1O (centres undefined)	-13	0.34	i	6*	i	i
CCN(CC)C(=O)Cn1cnc2sc(C)c(S(=O)(=O)N3CCC(C)CC3)c2c1=O	-2	-1.6	i	i	i	i
OC(CNCC1(N2CCCCC2)CCCCC1)COc1ccc(Cl)cc1Cl (centres undefined)	-9	-9.3*	i	i	i	i
CCOc1ccccc1NC(=O)Cc1coc2cc(C)ccc12	-7	-5*	i	i	i	i
Cc1ccc(-c2nn(-c3cc(N4CCNCC4)ccc3[N+](=O)[O-])c(=O)c3ccccc23)cc1	-18	-4.2*	i	i	i	i
O=C(N/N=C/c1c(F)cccc1Cl)c1ccc(Cn2cc(Br)cn2)o1	-6	0.78	i	i	i	i
CN(C(=O)/C(N=Nc1cccc(C(F)(F)F)c1)=C(\O)C(F)(F)F)c1ccccc1	-24	-0.42	i	6*	i	i
C=CCn1c(O)c(N=NC(=S)Nc2ccccc2F)c2cc(S(=O)(=O)N3CCOCC3)ccc21	5.9*	-0.01	i	i	10*	i
COc1cc2cc(C(=O)N3CCC(Cc4ccccc4)CC3)[nH]c2cc1OC	0	0.41	i	i	i	i
O=c1[nH]sc2ccccc12	-8	-3.1	i	i	13*	i
N#CC1=C(N)NC(SCC(=O)Nc2ccccc2)=C(C#N)C12CCCC2	-15	1.1	i	10*	i	i
CC(=O)Nc1ccc(NC(=O)c2cccc3c2-c2ccccc2C3=O)cc1	-7	0.94	i	i	i	i
CCOC(=O)c1ccccc1NC(=O)N1CCn2c(C)ccc2C1CC (centres undefined)	-14	-0.14	i	i	i	i
SMILES	hERG protect	Kir21 inh	KCNK9 block	KCNQ1 inh	KCNQ1 pot	KCNK3 inh
O=C(Cn1nnc2ccccc21)N/N=C\C=C\c1ccccc1	6.7*	0.09	i	i	i	i
C/C(CCc1ccc2c(c1)OCO2)=N\N=C1\NC(=O)CC(C(=O)Nc2ccccc2F)S1 (centres undefined)	-4	-0.45	i	i	i	i
CCC(C(=O)Nc1ccncc1)c1ccccc1 (centres undefined)	-7	-0.42	i	i	i	i
CCOc1ccccc1NC(=O)C(=O)CC(=O)c1cccc(OC)c1	12*	0.81	i	i	16*	i
CC(C)(C)n1nnnc1C(c1cccnc1)N(Cc1ccccc1)Cc1ccco1 (centres undefined)	-8	-0.41	i	i	i	i
COc1ccccc1C=NN=C(NN=Cc1ccccc1OC)NN=Cc1ccccc1OC	.	.	.	.	.	-11*
